From ChEMBL document CHEMBL4627359, “Design, synthesis and biological evaluation of spiropyrazolopyridone derivatives as potent dengue virus inhibitors” (Bioorg Med Chem Lett, 2020)

Assays:
dengue virus type 4 = assay: Antiviral activity against DENV4 infected in human Huh7 cells; type: functional, organism-based; conditions: Huh-7
Summary of the method: (§1)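 Huh7 cells stably carrying a DENV replicon (serotype 1, 2, 3 or 4) with Renilla luciferase and neomycin-resistance genes. Seeded at 10k/well, incubated overnight at 37 °C in 5% CO₂, then given 2-fold serial compound dilutions in duplicate. After 48 h, luciferase was read with EnduRen live-cell substrate. EC50 came from four-parameter logistic fits of dose-response curves.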

dengue virus type 1 = assay: Antiviral activity against DENV1 infected in human Huh7 cells; type: functional, organism-based; conditions: Huh-7; summary of the method: as §1
dengue virus type 3 = assay: Antiviral activity against DENV3 infected in human Huh7 cells; type: functional, organism-based; conditions: Huh-7; summary of the method: as §1
dengue virus type 2 = assay: Antiviral activity against DENV2 infected in human Huh7 cells; type: functional, organism-based; conditions: Huh-7; summary of the method: as §1
Huh-7 = assay: Cytotoxicity against human HuH7 cells infected with DENV2 assessed as reduction in cell viability; type: cell-based
Summary of the method: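 Cytotoxicity was read in Huh7 cells stably carrying the DENV-2 Renilla luciferase replicon. Cells were seeded at 10k/well, incubated overnight at 37 °C in 5% CO₂, then given 2-fold serial compound dilutions in duplicate for 48 h. After the live-cell luciferase read, CellTiter-Glo was added to the same wells to measure viability.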

| SMILES | EC50 (dengue virus type 4) [µM] | EC50 (dengue virus type 1) [nM] | EC50 (dengue virus type 3) [nM] | EC50 (dengue virus type 2) [nM] | CC50 (Huh-7) [µM] |
| --- | --- | --- | --- | --- | --- |
| O=C1CC2(C(=O)Nc3ccc(Cl)cc32)c2cnn(Cc3ccc(Cl)cc3)c2N1 (stereo not drawn) | > 10 | 2400 | 6 | 110 | > 10 |
| NC(=O)C1C(=O)Nc2c(cnn2Cc2ccc(Cl)cc2)C12C(=O)Nc1ccc(Cl)cc12 (stereo not drawn) | – | – | – | 3200 | 50 |
| Cc1nn(Cc2ccc(Cl)cc2)c2c1C1(CC(=O)N2)C(=O)Nc2ccc(Cl)cc21 (stereo not drawn) | > 5 | 2500 | 25 | 1800 | > 10 |
| O=C1CC2(C(=O)Nc3ccc(Cl)cc32)c2cn(Cc3ccc(Cl)cc3)nc2N1 (stereo not drawn) | – | – | – | 4400 | > 10 |
| O=C1CC2(C(=O)Nc3ccc(Cl)cc32)c2c(C3CC3)nn(Cc3ccc(Cl)cc3)c2N1 (stereo not drawn) | – | – | – | 1900 | > 10 |
| O=C1CC2(C(=O)Nc3ccc(Cl)cc32)c2cnn(Cc3ccc(F)cc3)c2N1 (stereo not drawn) | – | – | – | 4200 | – |
| O=C1CC2(C(=O)Nc3ccc(Cl)cc32)c2cnn(Cc3ccc(Cl)c(F)c3)c2N1 (stereo not drawn) | > 5 | 1800 | 19 | 50 | > 10 |
| O=C1CC2(C(=O)Nc3ccc(Cl)cc32)c2cnn(Cc3ccc(Cl)c(Cl)c3)c2N1 (stereo not drawn) | > 5 | 1800 | > 5000 | 62 | > 10 |
| COC(=O)c1ccc(Cn2ncc3c2NC(=O)CC32C(=O)Nc3ccc(Cl)cc32)cc1 (stereo not drawn) | – | – | – | > 5000 | – |
| N#Cc1ccc(Cn2ncc3c2NC(=O)CC32C(=O)Nc3ccc(Cl)cc32)cc1 (stereo not drawn) | – | – | – | > 5000 | – |
| N#CC1C(=O)Nc2c(cnn2Cc2ccc(Cl)cc2)C12C(=O)Nc1ccc(Cl)cc12 (stereo not drawn) | – | – | – | 8600 | 50 |
| CC(=O)C1C(=O)Nc2c(cnn2Cc2ccc(Cl)cc2)C12C(=O)Nc1ccc(Cl)cc12 (stereo not drawn) | – | – | – | > 10000 | > 20 |
| O=C1CC2(C(=O)Nc3ccc(Cl)cc32)c2cn(Cc3ccc(Cl)c(Cl)c3)nc2N1 (stereo not drawn) | – | – | – | 1100 | > 10 |
| N#Cc1cn(Cc2ccc(Cl)cc2)c2c1C1(CC(=O)N2)C(=O)Nc2ccc(Cl)cc21 (stereo not drawn) | – | – | – | > 5000 | – |
| O=C1CC2(C(=O)Nc3ccc(Cl)cc32)c2cnn(Cc3ccc(Cl)cc3F)c2N1 (stereo not drawn) | > 5 | 2300 | 390 | 140 | > 10 |
| O=C1CC2(C(=O)Nc3ccc(Cl)cc32)c2cnn(Cc3ccc(C(F)(F)F)cc3C(F)(F)F)c2N1 (stereo not drawn) | > 5 | 1600 | 17 | 38 | > 10 |
| O=C1CC2(C(=O)Nc3ccc(Cl)cc32)c2cnn(Cc3ccc(C(=O)O)cc3)c2N1 (stereo not drawn) | – | – | – | > 5000 | – |
| CS(=O)(=O)c1ccc(Cn2ncc3c2NC(=O)CC32C(=O)Nc3ccc(Cl)cc32)cc1 (stereo not drawn) | – | – | – | > 5000 | – |
